# Assay results pooled from the literature.
# Lines come from different studies, so protocols differ.
# Target: RAC-gamma serine/threonine-protein kinase (AKT3, Homo sapiens, UniProt Q9Y243)
Structure (SMILES),test,conditions,remaining binding
COc1cnc(Nc2cccc(S(N)(=O)=O)c2)nc1N1CCN(c2ccccc2)C(=O)C1,"binding, competition with immobilised ligand",1 µM,100%
N[C@H]1CCN(c2nccc(-c3cnn4ncccc34)n2)C1,binding,1 µM,100%
Nc1ncc2c(n1)-c1c([nH]c3ccc(C#CC4CC4)cc13)CCCC2,"binding, competition with immobilised ligand",1 µM,69%
CCC(=O)N[C@H]1CC[C@@H](C(=O)N(C)c2ccc(-c3nc4ccccc4o3)cc2)C1,"cell-free assay, competition with immobilised ligand",1 µM,100%
Cc1cnc(Nc2ccc(C(=O)N3CCC(N4CCCC4)CC3)cc2)nc1-c1cc2ccccc2s1,"binding, competition with immobilised ligand",1 µM,100%
CN(C)c1nccc(-c2cnn3ncccc23)n1,binding,1 µM,100%
O=C(O)[C@@H]1[C@@H](Cn2nnc3ccccc3c2=O)CC[C@H]1C(=O)c1ccc(OCCC2CCOCC2)cc1,"cell-free assay, competition with immobilised ligand",1 µM,100%
c1cnn2ncc(-c3ccnc(N4CCC45COC5)n3)c2c1,binding,1 µM,86%
O=C(NCC1CCOCC1)c1n[nH]cc1NC(=O)c1c(F)cccc1F,"binding, competition with immobilised ligand",1 µM,90%
C[C@@H]1CN(c2cc(-c3n[nH]c4ccc(OC5(C)CC5)cc34)ncn2)C[C@H](C)O1,"cell-free assay, competition with immobilised ligand",0.1 µM,86%
c1cncc(-c2cccc(Nc3nccc(NC4CCCCC4)n3)c2)c1,"binding, competition with immobilised ligand",10 µM,69%
COc1ccc2c(c1)O[C@H](c1ccc(OC)c(OC)c1)C[C@@H]2NC(=O)C1(c2ccc3c(c2)OC(F)(F)O3)CC1,"cell-free assay, competition with immobilised ligand",1 µM,100%
O=C(NCCCN1CCOCC1)c1ccc(Nc2nccc(-c3cc4ccccc4s3)n2)cc1,"binding, competition with immobilised ligand",1 µM,100%
C[C@@H]1CCN(c2nccc(-c3cnn4ncccc34)n2)C1,binding,1 µM,78%
c1ccc(N2CCN(Cc3nc4ccccc4[nH]3)CC2)nc1,"binding, competition with immobilised ligand",1 µM,100%
COc1cnc(Nc2cccc(S(N)(=O)=O)c2)nc1N1CCN(c2ccccc2)CC1,"binding, competition with immobilised ligand",1 µM,100%
NS(=O)(=O)c1cc(NC(=O)C2(c3ccccc3Cl)CC2)ccc1Oc1cccc(Cl)c1,"cell-free assay, competition with immobilised ligand",1 µM,79%
F[C@@H]1CCN(c2nccc(-c3cnn4ncccc34)n2)C1,binding,1 µM,93%
C[C@@H](c1ccc(-n2cnc3c(N)ncnc32)cc1)N1CCc2nn(C)c(Cc3ccccc3)c2C1=O,"binding, competition with immobilised ligand",0.1 µM,62%
O=C(c1ccc(Nc2ncc(Cl)c(-c3ccc(Cl)s3)n2)cc1)N1CCC(N2CCCC2)CC1,"binding, competition with immobilised ligand",1 µM,100%
CN(C)c1nccc(-c2cnc3ncccn23)n1,binding,1 µM,91%
